Assay outcomes from PubChem BioAssay.
M4 PAM: positive allosteric modulators of human muscarinic M4 receptor; AID 624126; CHO-K1 hM4/Gqi5, Fluo-8 calcium fluorescence, ACh EC20; 0% = ACh EC20, 100% = maximal ACh; 0.4% of 360,000 active; activation, % at 3 µM;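 active = activation above its plate's cutoff, the mean activation of sample wells plus 3 SD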
Target sequence (P08173 whole entry, looked up): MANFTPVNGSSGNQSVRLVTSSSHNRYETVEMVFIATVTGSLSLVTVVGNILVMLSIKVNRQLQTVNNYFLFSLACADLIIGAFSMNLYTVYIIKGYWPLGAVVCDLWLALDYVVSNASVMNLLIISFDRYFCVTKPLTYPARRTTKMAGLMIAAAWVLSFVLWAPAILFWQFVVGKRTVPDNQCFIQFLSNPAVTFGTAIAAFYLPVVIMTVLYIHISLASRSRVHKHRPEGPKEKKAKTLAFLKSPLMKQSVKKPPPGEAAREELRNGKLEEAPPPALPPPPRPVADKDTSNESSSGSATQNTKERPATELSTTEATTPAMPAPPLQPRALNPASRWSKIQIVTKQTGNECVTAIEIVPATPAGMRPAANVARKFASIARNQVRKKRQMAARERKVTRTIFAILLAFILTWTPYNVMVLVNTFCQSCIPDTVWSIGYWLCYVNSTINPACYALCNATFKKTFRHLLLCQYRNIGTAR
OXTR potentiate: potentiates the human oxytocin receptor response; activation, % at 3 µM; 0.061% of 320,000 active; CHO-OTR cells, Fluo-8 calcium fluorescence, potentiator mode; 0% = oxytocin EC15, 100% = EC100;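 active = activation above that plate's cutoff, the mean activation of tested compounds plus 3 SD, cut at about 6.6% in these data, passing the limit was not always enough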;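 also: 100% uses oxytocin at 75 nM as the full agonist control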
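assay system = CHO-OTR cells, human receptor | schedule = compound 6 min at room temperature before oxytocin, 100 s read | detection = Fluo-8 intracellular calcium fluorescence, ex 470-495, em 515-575 nm | evaluation = normalized max/min fluorescence ratio, % activation | control set = EC15 oxytocin alone as 0%, 75 nM oxytocin (EC100) as 100%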
OXTR agonist: agonists of human oxytocin receptor. P30559. activation, % at 3 µM. 0.32% of 320,000 active. CHO-OTR cells, Fluo-8 calcium fluorescence; normalized: DMSO 0%, oxytocin 100%. AID 2435;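 active = activation above the mean of all tested compounds plus 3 SD, cutoff set per screening run, cut at about 20% in these data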;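 also: peak over basal fluorescence ratio from a 100 s FLIPR kinetic read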
V1R ag counter: V1a receptor agonism, counter-screen for OXTR agonists; P37288; CHO-V1R cells, Fluo-8 calcium fluorescence, agonist mode; 0% DMSO, 100% 3 nM vasopressin; activation, % at 3 µM; 0.25% of 320,000 active;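 active = activation above the mean activation of all tested compounds plus 3 SD, per screening run, cut at about 20% in these data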;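 also: signal is peak over basal fluorescence ratio across a 100 second FLIPR read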
M4 ag: agonists of human muscarinic M4 receptor (CHRM4); AID 624127; CHO-K1 hM4/Gqi5, Fluo-8 calcium fluorescence; vehicle 0%, full acetylcholine response 100%; activation, % at 3 µM; P08173; 0.14% of 360,000 active;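 active = activation above the run mean over all test wells plus 3 SD, cut at about 32% in these data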;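 also: peak over basal fluorescence ratio per well then scaled between controls; 0% = DMSO wells and 100% = acetylcholine at EC100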
CHRM4 antagonist: blocks acetylcholine activation of human M4 receptor; CHO-hM4 cells, ACh EC80, Fluo-8 calcium fluorescence; inhibition, % at 3 µM; 0.73% of 360,000 active;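 active = inhibition above its plate's cutoff, the mean inhibition of sample wells plus 3 SD, cut at about 27% in these data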;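 also: 0% = acetylcholine EC80 with DMSO and 100% = DMSO without agonist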
OXTR agonist cf: human OXTR agonism, confirmation. shares compounds with OXTR agonist. CHO-OTR cells, Fluo-8 calcium fluorescence, agonist. activation, % at 3 µM. 20% of 390 active. AID 434963;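 active = mean activation above about 20% derived from the earlier single-dose screen, limit read from the data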;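 also: peak over minimum fluorescence ratio per well during a 100 second FLIPR read; 0% = DMSO alone and 100% = oxytocin high control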
V1R ag counter 3x: counter-screen for oxytocin receptor agonists: V1a receptor agonists. activation, % at 3 µM. CHO-V1R cells, Fluo-8 calcium fluorescence, agonist. 10% of 390 active. shares compounds with OXTR agonist;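 active = mean activation over triplicate exceeds the hit threshold set in the earlier primary screen, cut at about 20% in these data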;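 also: peak over basal fluorescence ratio within a 100 second read; 0% = DMSO alone and 100% = 3 nM vasopressin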
* hit, by the source's call; nt = no result given. Most compounds without a hit are left out; they make up all but 1.5% or so of the library.

SMILES	M4 PAM	OXTR potentiate	OXTR agonist	V1R ag counter	M4 ag	CHRM4 antagonist	OXTR agonist cf	V1R ag counter 3x
CSc1nc(-c2ccccc2)nc(N2CCOCC2)c1C(C)=O	-5	0	-2	-1	-1	7	nt	nt
COc1ccc(NC(=O)c2ccc(S(=O)(=O)N3CC(C)OC(C)C3)cc2)cc1 (stereo unspecified)	7	-3	1	2	4	-19	nt	nt
COc1ccc(-c2nc(CS(=O)CC(=O)NCCN3CCCCC3C)c(C)o2)cc1OC (stereo unspecified)	-3	4	0	0	1	-4	nt	nt
Cc1ccccc1OCC(=O)Nc1ccc(N2CCN(C)CC2)c(Cl)c1	0	-13	20*	13	6	6	3	2
CCN(CC)S(=O)(=O)c1ccc(N2CCOCC2)c(NC(=O)c2ccc3ccccc3c2)c1	13	-3	-1	0	1	-4	nt	nt
CC(C)(C)CC(C)(C)NCC(O)COc1c(F)cc(Br)cc1F (stereo unspecified)	-13	-19	23*	14	16	13	2	0
COc1ccc2c(c1)CC/C(=C\c1ccc(OC)c(Cn3nc(C)cc3C)c1)C2=O	-3	-21	36*	10	7	3	8	8
CC(Sc1ccccc1)C(=O)N/N=C/c1cccnc1 (stereo unspecified)	4	3	2	1	4	-10	nt	nt
Cc1cc2cc(CNC(=O)c3ccc(C)c([N+](=O)[O-])c3)ccc2[nH]1	-10	-6	7	7	2	3	nt	nt
CCOc1cc(CNC2CCCC2)cc(Cl)c1OCc1ccc(F)cc1	-1	-12	21*	10	15	23	6	4
C=CCC1(O)C(=O)N2C(=C1C(=O)OCC)c1ccc3ccccc3c1CC2(C)C (stereo unspecified)	-1	-2	-2	-1	1	3	nt	nt
COC(=O)C1=C(C)N(Cc2ccccc2)C(=NCCc2c[nH]c3ccccc23)N[C@H]1c1cccc(F)c1	-6	-9	22*	11	3	16	7	4
CCN1C(=NCCOC)N[C@@H](c2cccc(F)c2)C(C(=O)OC)=C1C	-6	-5	0	1	0	13	nt	nt
Cc1ccc(CNC(=O)C2COc3ccccc3O2)cc1 (stereo unspecified)	-3	-8	-2	-1	0	4	nt	nt
Nc1nonc1C(=O)NCCNCc1cc(Br)ccc1OCc1ccc(F)cc1	-19	-8	20*	13	11	19	8	10
Cc1[nH]c2ccccc2c1/C=N/Nc1ccc([N+](=O)[O-])cc1	-7	-6	21*	18	16	13	25*	35*
CNC(=S)N/N=C(\C)c1cccc(C(F)(F)F)c1	4	-9	-3	-1	-1	-3	nt	nt
COc1ccc(CCNC(=O)CSc2nc(C)nc3sccc23)cc1OC	3	2	1	0	1	7	nt	nt
C=CCNc1ncnc2c1[nH]c1ccc(Cl)cc12	-12	-6	22*	12	15	8	12	10
CC[C@H](C)Cc1cn([C@@H](CCCN=C(NC(=O)OC(C)(C)C)NC(=O)OC(C)(C)C)C(=O)NCCCCCCCCCCC(=O)N2CCN(C(=O)OC(C)(C)C)CC2)nn1	-14	-15	3	9	1	36*	nt	nt
Cc1[nH]n(-c2ccccc2)c(=O)c1C(c1cccc([N+](=O)[O-])c1)c1c(C)[nH]n(-c2ccccc2)c1=O	-2	-12	24*	10	13	13	8	8
COCCN(C(=O)COC(=O)c1ccc(-c2ccccc2)cc1)c1c(N)n(Cc2ccccc2)c(=O)[nH]c1=O	3	nt	nt	nt	1	7	nt	nt
O=C(NCCCl)c1ccc(OCc2ccccc2)cc1Cl	-5	-10	22*	10	2	-8	0	0
O=C(NCc1ccccc1)c1sc(=S)n2c1[nH]c(=O)c1ccccc12	-2	-23	21*	13	2	26	12	11
Cc1cc(C)nc(/N=C(\N)Nc2ccc(-c3ccccc3)cc2)n1	-29	-17	23*	16	68*	29*	14	18
SMILES	M4 PAM	OXTR potentiate	OXTR agonist	V1R ag counter	M4 ag	CHRM4 antagonist	OXTR agonist cf	V1R ag counter 3x
CC1(c2ccc(OC(F)F)cc2)NC(=O)N(CC(=O)Nc2ccc(S(N)(=O)=O)cc2)C1=O (stereo unspecified)	-9	-14	-1	0	0	4	nt	nt
CCOC(=O)Cn1c(=N)n(CCOc2ccc(OC)cc2)c2ccccc21	4	-21	39*	1	2	7	0	0
CC(OC(=O)Cn1cnc2c1c(=O)n(C)c(=O)n2C)C(=O)NC1CCCCC1C (stereo unspecified)	5	-1	2	1	1	4	nt	nt
CCc1nc2ccc(C(=O)NCCc3c[nH]c4ccccc34)cn2c1N(C=O)CCC(C)C	-9	nt	nt	nt	18	-7	nt	nt
CN(C)S(=O)(=O)c1ccc2c(c1)C(=O)c1cc(S(=O)(=O)N(C)C)ccc1CC2	4	-5	3	4	5	-6	nt	nt
COC(=O)c1ccc2c(C)c(C(C)(C)O)[nH]c2c1	9	5	4	7	4	-12	nt	nt
O=C(Nc1ccc2c(c1)CCCN2C(=O)c1ccccc1)c1ccccc1	-9	-1	-1	6	18	11	nt	nt
Cc1ccc(N/N=C(\C#N)C(N)=S)c(C)c1	-8	-12	24*	11	13	5	7	6
CC(C)n1cc(C(=O)c2ccccc2O)cc(C#N)c1=O	13	0	2	2	4	-7	nt	nt
C=CCN1C(=O)C(Cc2ccccc2Cl)SC1=Nc1ccc(C(=O)O)cc1 (stereo unspecified)	-3	-12	21*	10	5	10	8	8
Cc1ccc(S(=O)(=O)NCCC(=O)Nc2nnc(C3CC3)s2)cc1C	-2	-19	-1	0	1	1	nt	nt
CCN1C[C@@H]2[C@@H]3C(=O)N(C)C(=O)[C@@H]3[C@](Cc3ccccc3)(C(=O)OC)N2C1=NC1CCCCC1	-3	nt	nt	nt	0	-3	nt	nt
COc1ccc(NS(=O)(=O)c2ccc(C(=O)NCC3(N4CCOCC4)CCCCC3)cc2)cc1	6	-9	24*	18	17	-3	16	10
O=[N+]([O-])c1cccc(/C=N/Nc2nc(NCc3ccccc3)nc(N3CCOCC3)n2)c1O	-11	-31	24*	17	46*	-1	19	17
FC(F)(F)c1cccc(-c2nc3nc(Cl)c(Cl)nc3[nH]2)c1	-4	-25	22*	11	19	1	14	10
COC(=O)c1ccc(NC(=O)Nc2ccc([N+](=O)[O-])cc2)cc1	-9	-16	20*	16	18	14	14	12
N#Cc1c(-c2ccc(Cl)cc2)c(-c2ccc(Cl)cc2)nn(CCO)c1=O	-3	nt	nt	nt	-2	4	nt	nt
